{
  "source": "ChEMBL document CHEMBL1121744",
  "about": "“Synthesis and antihypertensive activity of a series of 8-substituted 1-oxa-3,8-diazaspiro[4.5]decan-2-ones” (J Med Chem, 1981)",
  "key": {"[1]": {"assay": "(§1) Distribution coefficient between 1-Octanol and phosphate buffer at pH7.4", "type": "physicochemical", "conditions": "1-octanol/phosphate buffer, pH 7.4", "procedure,_shortened": "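Octanol/buffer distribution measured at pH 7.4 in phosphate with sodium chloride. Either HPLC (0.004 M) or shake flask.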"}, "Rattus norvegicus [2]": {"system": "Rattus norvegicus", "assay": "Antihypertensive activity as percentage fall in systolic blood pressure in spontaneously hypertensive rats after a period of 3 hr for a dose of 50 mg/kg po; NS=Not significant", "type": "functional, organism-based", "set-up": "dose 50 mg/kg", "conditions": "Artery", "procedure,_shortened": "(§2)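 Male Okamoto-Aoki SHR, trained, in groups of four matched for systolic pressure, with a concurrent vehicle control group. Oral dosing on two consecutive mornings, in water as solution or suspension at 0.1 mL/10 g. On day 2 rats were restrained at 30.0 ± 1.0 °C. Tail-cuff systolic pressure, four traces per rat, read at each hour. Per cent fall versus control; 1-tail t test, p ≤ 0.05.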"}, "Rattus norvegicus [3]": {"system": "Rattus norvegicus", "assay": "Antihypertensive activity as percentage fall in systolic blood pressure in spontaneously hypertensive rats after a period of 4 hr for a dose of 50 mg/kg po; NS=Not significant", "type": "functional, organism-based", "set-up": "dose 50 mg/kg", "conditions": "Artery", "procedure,_shortened": "as §2"}, "Rattus norvegicus [4]": {"system": "Rattus norvegicus", "assay": "Antihypertensive activity as percentage fall in systolic blood pressure in spontaneously hypertensive rats after a period of 1 hr for a dose of 50 mg/kg po; NS=Not significant", "type": "functional, organism-based", "set-up": "dose 50 mg/kg", "conditions": "Artery", "procedure,_shortened": "as §2"}, "Rattus norvegicus [5]": {"system": "Rattus norvegicus", "assay": "Antihypertensive activity as percentage fall in systolic blood pressure in spontaneously hypertensive rats after a period of 2 hr for a dose of 50 mg/kg po; NS=Not significant", "type": "functional, organism-based", "set-up": "dose 50 mg/kg", "conditions": "Artery", "procedure,_shortened": "as §2"}, "Rattus norvegicus [6]": {"system": "Rattus norvegicus", "assay": "The antihypertensive activity as percentage fall in systolic blood pressure in spontaneously hypertensive rats after a period of 1 hr for a dose of 50 mg/kg po"}, "Rattus norvegicus [7]": {"system": "Rattus norvegicus", "assay": "The antihypertensive activity as percentage fall in systolic blood pressure in spontaneously hypertensive rats after a period of 3 hr for a dose of 50 mg/kg po"}, "Rattus norvegicus [8]": {"system": "Rattus norvegicus", "assay": "The antihypertensive activity as percentage fall in systolic blood pressure in spontaneously hypertensive rats after a period of 4 hr for a dose of 50 mg/kg po"}, "Rattus norvegicus [9]": {"system": "Rattus norvegicus", "assay": "The antihypertensive activity as percentage fall in systolic blood pressure in spontaneously hypertensive rats after a period of 2 hr for a dose of 50 mg/kg po"}, "[10]": {"assay": "as §1", "type": "physicochemical", "conditions": "1-octanol/phosphate buffer, pH 7.4", "remark": "listed apart in the source"}, "Rattus norvegicus [11]": {"system": "Rattus norvegicus", "assay": "Antihypertensive activity as percentage fall in systolic blood pressure in spontaneously hypertensive rats after a period of 3 h for a dose of 50 mg/kg", "type": "functional, organism-based", "set-up": "dose 50 mg/kg", "conditions": "Artery", "procedure,_shortened": "(§3)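 Male Okamoto-Aoki SHR, trained, in groups of four matched for mean systolic pressure; one group per run received water vehicle. Oral dosing in water (0.1 mL per 10 g) on two consecutive mornings. After the day-2 dose, rats were restrained at 30.0 ± 1.0 °C. Systolic pressure was read by tail cuff (inflated to 300 mmHg, first pulse) at 1–4 h. % fall is versus the untreated control group, by 1-tail t test (p ≤ 0.05).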"}, "Rattus norvegicus [12]": {"system": "Rattus norvegicus", "assay": "The antihypertensive activity as percentage fall in systolic blood pressure in spontaneously hypertensive rats after a period of 1 hr for a dose of 100 mg/kg po", "type": "functional, Artery", "procedure,_shortened": "as §3"}, "Rattus norvegicus [13]": {"system": "Rattus norvegicus", "assay": "The antihypertensive activity as percentage fall in systolic blood pressure in spontaneously hypertensive rats after a period of 2 hr for a dose of 100 mg/kg po", "type": "functional, Artery", "procedure,_shortened": "as §3"}, "Rattus norvegicus [14]": {"system": "Rattus norvegicus", "assay": "The antihypertensive activity as percentage fall in systolic blood pressure in spontaneously hypertensive rats after a period of 3 hr for a dose of 100 mg/kg po", "type": "functional, Artery", "procedure,_shortened": "as §3"}, "Rattus norvegicus [15]": {"system": "Rattus norvegicus", "assay": "The antihypertensive activity as percentage fall in systolic blood pressure in spontaneously hypertensive rats after a period of 4 hr for a dose of 100 mg/kg po; NS=Not significant", "type": "functional, organism-based", "set-up": "dose 100 mg/kg", "conditions": "Artery", "procedure,_shortened": "as §3"}, "Rattus norvegicus [16]": {"system": "Rattus norvegicus", "assay": "Antihypertensive activity as percentage fall in systolic blood pressure in spontaneously hypertensive rats after a period of 2 hr for a dose of 50 mg/kg", "type": "functional, organism-based", "set-up": "dose 50 mg/kg", "conditions": "Artery", "procedure,_shortened": "as §3"}, "Rattus norvegicus [17]": {"system": "Rattus norvegicus", "assay": "Antihypertensive activity as percentage fall in systolic blood pressure in spontaneously hypertensive rats after a period of 1 hr for a dose of 50 mg/kg po", "type": "functional, organism-based", "set-up": "dose 50 mg/kg", "conditions": "Artery", "procedure,_shortened": "as §3"}, "Rattus norvegicus [18]": {"system": "Rattus norvegicus", "assay": "Antihypertensive activity as percentage fall in systolic blood pressure in spontaneously hypertensive rats after a period of 4 hr for a dose of 50 mg/kg", "type": "functional, organism-based", "set-up": "dose 50 mg/kg", "conditions": "Artery", "procedure,_shortened": "as §3"}, "Rattus norvegicus [19]": {"system": "Rattus norvegicus", "assay": "The antihypertensive activity as percentage fall in systolic blood pressure in spontaneously hypertensive rats after a period of 1 hr for a dose of 25 mg/kg po", "type": "functional, Artery", "procedure,_shortened": "as §3"}, "Rattus norvegicus [20]": {"system": "Rattus norvegicus", "assay": "The antihypertensive activity as percentage fall in systolic blood pressure in spontaneously hypertensive rats after a period of 2 hr for a dose of 25 mg/kg po; NS=Not significant", "type": "functional, organism-based", "set-up": "dose 25 mg/kg", "conditions": "Artery", "procedure,_shortened": "as §3"}, "Rattus norvegicus [21]": {"system": "Rattus norvegicus", "assay": "The antihypertensive activity as percentage fall in systolic blood pressure in spontaneously hypertensive rats after a period of 3 hr for a dose of 25 mg/kg po; NS=Not significant", "type": "functional, organism-based", "set-up": "dose 25 mg/kg", "conditions": "Artery", "procedure,_shortened": "as §3"}, "Rattus norvegicus [22]": {"system": "Rattus norvegicus", "assay": "The antihypertensive activity as percentage fall in systolic blood pressure in spontaneously hypertensive rats after a period of 4 hr for a dose of 25 mg/kg po; NS=Not significant", "type": "functional, organism-based", "set-up": "dose 25 mg/kg", "conditions": "Artery", "procedure,_shortened": "as §3"}, "Rattus norvegicus [23]": {"system": "Rattus norvegicus", "assay": "Antihypertensive activity as percentage fall in systolic blood pressure in spontaneously hypertensive rats after a period of 1 hr for a dose of 50 mg/kg", "type": "functional, Artery", "procedure,_shortened": "as §3"}, "Rattus norvegicus [24]": {"system": "Rattus norvegicus", "assay": "Percentage fall in systolic blood pressure in spontaneously hypertensive rats after 2 hr following 50 mg/kg p.o.", "type": "functional, Artery", "conditions": "route oral, 50 mg/kg", "procedure,_shortened": "as §3"}, "Rattus norvegicus [25]": {"system": "Rattus norvegicus", "assay": "Percentage fall in systolic blood pressure in spontaneously hypertensive rats after 3 h following 50 mg/kg p.o.", "type": "functional, Artery", "conditions": "route oral", "procedure,_shortened": "as §3"}},
  "note": "“And” between values parts separate entries of the source, which are not always exact repeats. Equal values may be shown once. The source made the active and inactive calls. The calls are words filed in the database; no cut-off is given here.",
  "data": [
    {"smiles": "CN1CC2(CCN(CCc3c[nH]c4ccccc34)CC2)OC1=O", "values": [
      {"measurement": "logD", "setting": "[1]", "value": 1.73},
      {"measurement": "Decrease in blood pressure", "setting": "Rattus norvegicus [2]", "value": "inactive"},
      {"measurement": "Decrease in blood pressure", "setting": "Rattus norvegicus [3]", "value": "inactive"},
      {"measurement": "Decrease in blood pressure", "setting": "Rattus norvegicus [4]", "value": "inactive"},
      {"measurement": "Decrease in blood pressure", "setting": "Rattus norvegicus [5]", "value": "inactive"},
      {"measurement": "Decrease in blood pressure", "setting": "Rattus norvegicus [6]", "value": 23, "unit": "%"},
      {"measurement": "Decrease in blood pressure", "setting": "Rattus norvegicus [7]", "value": 8, "unit": "%"},
      {"measurement": "Decrease in blood pressure", "setting": "Rattus norvegicus [8]", "value": 9, "unit": "%"},
      {"measurement": "Decrease in blood pressure", "setting": "Rattus norvegicus [9]", "value": 18, "unit": "%"}
    ]},
    {"smiles": "CC1NC(=O)OC12CCN(CC(O)C1COc3ccccc3O1)CC2", "note": "(stereo unspecified)", "values": [
      {"measurement": "logD", "setting": "[10]", "value": 1.21},
      {"measurement": "Decrease in blood pressure", "setting": "Rattus norvegicus [11]", "value": "Not significant"},
      {"measurement": "Decrease in blood pressure", "setting": "Rattus norvegicus [12]", "value": 15, "unit": "%"},
      {"measurement": "Decrease in blood pressure", "setting": "Rattus norvegicus [13]", "value": 15, "unit": "%"},
      {"measurement": "Decrease in blood pressure", "setting": "Rattus norvegicus [14]", "value": 14, "unit": "%"},
      {"measurement": "Decrease in blood pressure", "setting": "Rattus norvegicus [15]", "value": "inactive"},
      {"measurement": "Decrease in blood pressure", "setting": "Rattus norvegicus [16]", "value": "Not significant"},
      {"measurement": "Decrease in blood pressure", "setting": "Rattus norvegicus [17]", "value": "Not significant"},
      {"measurement": "Decrease in blood pressure", "setting": "Rattus norvegicus [18]", "value": "Not significant"}
    ]},
    {"smiles": "CC(C)N1CC2(CCN(CC(O)C3COc4ccccc4O3)CC2)OC1=O", "note": "(stereo unspecified)", "values": [
      {"measurement": "logD", "setting": "[1]", "value": 2.05},
      {"measurement": "Decrease in blood pressure", "setting": "Rattus norvegicus [19]", "value": 14, "unit": "%"},
      {"measurement": "Decrease in blood pressure", "setting": "Rattus norvegicus [20]", "value": "inactive"},
      {"measurement": "Decrease in blood pressure", "setting": "Rattus norvegicus [21]", "value": "inactive"},
      {"measurement": "Decrease in blood pressure", "setting": "Rattus norvegicus [22]", "value": "inactive"},
      {"measurement": "Decrease in blood pressure", "setting": "Rattus norvegicus [23]", "value": 26, "unit": "%"},
      {"measurement": "Decrease in blood pressure", "setting": "Rattus norvegicus [24]", "value": "20% and 16%"},
      {"measurement": "Decrease in blood pressure", "setting": "Rattus norvegicus [25]", "value": 16, "unit": "%"}
    ]}
  ]
}
